In ChEMBL document CHEMBL4321823, “Benzyl Phenylsemicarbazides: A Chemistry-Driven Approach Leading to G Protein-Biased Dopamine D4 Receptor Agonists with High Subtype Selectivity” (J Med Chem, 2019):
The source made the active and inactive calls. The calls are words filed in the database; no cut-off is given here.

Tests used:
D(2) dopamine receptor [1] = target: T1, D(2) dopamine receptor (Homo sapiens, UniProt P14416); test: Displacement of [3H] Spiperone from human D2L receptor expressed in CHO cells by competitive radioligand binding assay; format: cell-based
D(4) dopamine receptor [2] = target: T2, D(4) dopamine receptor (Homo sapiens, UniProt P21917); format: cell-based, HEK293
T2 sequence (P21917 whole entry): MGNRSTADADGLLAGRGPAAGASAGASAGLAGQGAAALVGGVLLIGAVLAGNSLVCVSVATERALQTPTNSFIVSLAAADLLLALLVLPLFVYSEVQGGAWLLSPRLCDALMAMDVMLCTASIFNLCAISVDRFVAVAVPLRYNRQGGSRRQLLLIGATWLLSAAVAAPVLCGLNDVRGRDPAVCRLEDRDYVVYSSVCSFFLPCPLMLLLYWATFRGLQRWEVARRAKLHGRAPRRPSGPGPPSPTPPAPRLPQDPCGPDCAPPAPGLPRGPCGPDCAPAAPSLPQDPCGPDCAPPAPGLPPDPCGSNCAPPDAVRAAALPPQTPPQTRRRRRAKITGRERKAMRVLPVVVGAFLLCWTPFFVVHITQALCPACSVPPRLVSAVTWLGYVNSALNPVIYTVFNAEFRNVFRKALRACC

D(4) dopamine receptor [3] = target: T2, D(4) dopamine receptor; test: Displacement of [3H] Spiperone from human D4.4 receptor expressed in CHO cells by competitive radioligand binding assay; format: cell-based
D(4) dopamine receptor [4] = target: T2, D(4) dopamine receptor; test: Agonist activity at human D4 receptor expressed in HEK293T cells co-expressing G-alphaqi assessed as accumulation of inositol monophosphate using d2-labelled IP1 conjugate incubated for 90 mins by HTRF assay; format: functional, cell-based
Homo sapiens [5] = species on record: Homo sapiens; test: Selectivity index, ratio of Ki for displacement of [3H] Spiperone from human D3 receptor expressed in CHO cells to Ki for displacement of [3H] Spiperone from human D4.4 receptor expressed in CHO cells; format: cell-based
Outline: (§1)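 Competition binding against [3H]spiperone on membranes of CHO cells stably expressing cloned human D2L, D2S, D3 or D4.4 receptors. Ki from monophasic curve fits; mean ± SEM of three to seven experiments, each in triplicate. Selectivity calculated as Ki(D2L, D2S or D3) divided by Ki(D4.4).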

Homo sapiens [6] = species on record: Homo sapiens; test: Selectivity index, ratio of Ki for displacement of [3H] Spiperone from human D2S receptor expressed in CHO cells to Ki for displacement of [3H] Spiperone from human D4.4 receptor expressed in CHO cells; format: cell-based; outline: as §1
Homo sapiens [7] = species on record: Homo sapiens; test: Selectivity index, ratio of Ki for displacement of [3H] Spiperone from human D2L receptor expressed in CHO cells to Ki for displacement of [3H] Spiperone from human D4.4 receptor expressed in CHO cells; format: cell-based; outline: as §1
D(4) dopamine receptor [8] = target: T2, D(4) dopamine receptor; test: Antagonist activity at […] D4 receptor (unknown origin) expressed in HEK293 cells co-expressing beta-arrestin2 assessed as inhibition of quinpirole-induced beta-arrestin2 recruitment preincubated for 30 mins followed by quinpirole addition and further incubated for 6 hrs by Path-Hunter assay; format: cell-based
D(2) dopamine receptor [9] = target: T1, D(2) dopamine receptor; test: Displacement of [3H] Spiperone from human D2S receptor expressed in CHO cells by competitive radioligand binding assay; format: cell-based
D(3) dopamine receptor = D(3) dopamine receptor (Homo sapiens, UniProt P35462); test: Displacement of [3H] Spiperone from human D3 receptor expressed in CHO cells by competitive radioligand binding assay; format: cell-based
[10] = target: Kappa-type opioid receptor (Homo sapiens, UniProt P41145); test: Displacement of [3H] diprenorphine from kappa opioid receptor (unknown origin)
Outline: (§2)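 Radioligand competition binding; Ki given as mean ± SD from two individual experiments, each run in triplicate.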

[11] = target: T3, Muscarinic acetylcholine receptor M2 (Homo sapiens, UniProt P08172); test: Displacement of [3H] NMS from muscarinic M2 receptor (unknown origin); outline: as §2
T3 sequence (P08172 whole entry): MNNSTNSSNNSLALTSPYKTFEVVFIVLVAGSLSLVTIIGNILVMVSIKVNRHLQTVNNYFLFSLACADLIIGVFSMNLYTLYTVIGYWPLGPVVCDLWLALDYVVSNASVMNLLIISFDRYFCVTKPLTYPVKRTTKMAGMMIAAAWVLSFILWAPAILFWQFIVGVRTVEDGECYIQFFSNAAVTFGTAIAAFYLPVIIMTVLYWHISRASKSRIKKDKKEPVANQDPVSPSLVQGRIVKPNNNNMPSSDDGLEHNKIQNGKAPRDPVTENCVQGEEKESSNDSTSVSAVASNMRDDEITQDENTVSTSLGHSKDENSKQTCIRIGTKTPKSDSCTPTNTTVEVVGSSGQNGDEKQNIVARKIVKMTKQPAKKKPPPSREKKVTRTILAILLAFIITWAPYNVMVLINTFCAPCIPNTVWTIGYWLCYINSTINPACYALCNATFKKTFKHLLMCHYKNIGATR

[12] = target: Beta-2 adrenergic receptor (Homo sapiens, UniProt P07550); test: Displacement of [3H] CGP12177 from beta2 adrenergic receptor (unknown origin)
[13] = target: Muscarinic acetylcholine receptor M3 (Homo sapiens, UniProt P20309); test: Displacement of [3H] NMS from muscarinic M3 receptor (unknown origin); outline: as §2
D(1A) dopamine receptor = D(1A) dopamine receptor (Homo sapiens, UniProt P21728); test: Displacement of [3H] SCH23390 from D1 receptor (unknown origin)
[14] = target: T4, Alpha-2A adrenergic receptor (Homo sapiens, UniProt P08913); test: Displacement of [3H] RX821002 from alpha2A adrenergic receptor (unknown origin)
T4 sequence (P08913 whole entry): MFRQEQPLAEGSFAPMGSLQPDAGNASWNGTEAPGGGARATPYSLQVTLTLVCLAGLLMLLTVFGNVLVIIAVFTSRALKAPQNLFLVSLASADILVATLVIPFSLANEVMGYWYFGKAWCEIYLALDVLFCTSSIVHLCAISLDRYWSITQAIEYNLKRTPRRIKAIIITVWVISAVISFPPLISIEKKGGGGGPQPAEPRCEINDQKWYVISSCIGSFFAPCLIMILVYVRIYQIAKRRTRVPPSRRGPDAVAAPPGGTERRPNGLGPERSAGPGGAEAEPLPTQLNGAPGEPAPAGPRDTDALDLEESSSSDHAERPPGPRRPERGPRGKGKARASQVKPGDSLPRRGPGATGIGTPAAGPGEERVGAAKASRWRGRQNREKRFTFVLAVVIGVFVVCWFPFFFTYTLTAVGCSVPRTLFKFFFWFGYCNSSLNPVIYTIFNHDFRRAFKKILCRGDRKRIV

Mu-type opioid receptor = Mu-type opioid receptor (Homo sapiens, UniProt P35372); test: Displacement of [3H] diprenorphine from mu opioid receptor (unknown origin); outline: as §2
[15] = target: T5, Alpha-1A adrenergic receptor (Homo sapiens) (UniProt P35348); test: Antagonist activity at human alpha1A adrenergic receptor expressed in HEK293T cells assessed as accumulation of inositol monophosphate using d2-labelled IP1 conjugate incubated for 60 mins by HTRF assay; format: functional, cell-based
T5 sequence (whole entry): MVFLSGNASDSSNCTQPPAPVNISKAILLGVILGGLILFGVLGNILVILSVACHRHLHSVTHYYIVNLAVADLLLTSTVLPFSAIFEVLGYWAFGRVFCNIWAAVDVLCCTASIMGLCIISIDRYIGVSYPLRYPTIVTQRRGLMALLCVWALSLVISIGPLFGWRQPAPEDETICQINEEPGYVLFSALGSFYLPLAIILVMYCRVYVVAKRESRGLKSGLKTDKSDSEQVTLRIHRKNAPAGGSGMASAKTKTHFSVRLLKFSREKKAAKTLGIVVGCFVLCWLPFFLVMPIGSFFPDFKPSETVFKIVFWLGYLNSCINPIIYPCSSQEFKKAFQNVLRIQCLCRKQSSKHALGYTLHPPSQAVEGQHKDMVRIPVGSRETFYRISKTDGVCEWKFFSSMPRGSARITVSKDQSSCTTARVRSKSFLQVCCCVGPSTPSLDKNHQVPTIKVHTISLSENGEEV

[16] = target: Beta-1 adrenergic receptor (Homo sapiens, UniProt P08588); test: Displacement of [3H] CGP12177 from beta1 adrenergic receptor (unknown origin)
[17] = target: 5-hydroxytryptamine receptor 2A (Homo sapiens, UniProt P28223); test: Displacement of [3H] Ketanserin from 5HT2A receptor (unknown origin)
[18] = target: Delta-type opioid receptor (Homo sapiens, UniProt P41143); test: Displacement of [3H] diprenorphine from delta opioid receptor (unknown origin)
D(1B) dopamine receptor = D(1B) dopamine receptor (Homo sapiens, UniProt P21918); test: Displacement of [3H] SCH23390 from D5 receptor (unknown origin)
[19] = target: T6, 5-hydroxytryptamine receptor 1A (Homo sapiens, UniProt P08908); test: Displacement of [3H] WAY100635 from 5HT1A receptor (unknown origin); outline: as §2
T6 sequence (P08908 whole entry): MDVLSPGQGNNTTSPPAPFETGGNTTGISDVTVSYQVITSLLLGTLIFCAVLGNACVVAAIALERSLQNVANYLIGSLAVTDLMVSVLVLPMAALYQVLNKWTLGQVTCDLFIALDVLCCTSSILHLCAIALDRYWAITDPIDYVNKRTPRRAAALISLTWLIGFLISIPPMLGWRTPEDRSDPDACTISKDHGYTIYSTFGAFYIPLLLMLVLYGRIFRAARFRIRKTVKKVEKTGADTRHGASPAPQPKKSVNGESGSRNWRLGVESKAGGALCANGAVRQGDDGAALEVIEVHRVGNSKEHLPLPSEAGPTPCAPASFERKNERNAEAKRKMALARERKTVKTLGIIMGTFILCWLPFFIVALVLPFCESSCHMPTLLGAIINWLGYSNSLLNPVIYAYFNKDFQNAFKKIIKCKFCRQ

[20] = target: T7, Muscarinic acetylcholine receptor M1 (Homo sapiens, UniProt P11229); test: Displacement of [3H] NMS from muscarinic M1 receptor (unknown origin); outline: as §2
T7 sequence (P11229 whole entry): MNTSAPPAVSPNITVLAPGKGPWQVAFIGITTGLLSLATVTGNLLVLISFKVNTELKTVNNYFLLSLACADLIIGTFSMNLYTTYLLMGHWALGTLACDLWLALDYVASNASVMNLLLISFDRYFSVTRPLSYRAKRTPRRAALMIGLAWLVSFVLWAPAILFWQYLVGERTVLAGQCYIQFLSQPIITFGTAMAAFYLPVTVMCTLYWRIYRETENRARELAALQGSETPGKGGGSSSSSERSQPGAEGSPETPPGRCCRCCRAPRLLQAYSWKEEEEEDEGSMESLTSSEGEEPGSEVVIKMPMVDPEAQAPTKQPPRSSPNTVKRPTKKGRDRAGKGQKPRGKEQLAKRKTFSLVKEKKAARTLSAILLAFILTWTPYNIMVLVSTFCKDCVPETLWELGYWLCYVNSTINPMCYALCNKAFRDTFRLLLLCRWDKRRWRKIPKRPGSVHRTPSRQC

[21] = target: T8, Alpha-1A adrenergic receptor (Homo sapiens, UniProt P35348); test: Displacement of [3H] prazosin from alpha1A adrenergic receptor (unknown origin)
T8 sequence (P35348 whole entry): T5 sequence (whole entry)

[22] = Drug metabolism in Sprague-Dawley rat liver microsomes assessed as metabolite formation at 20 uM measured after 120 mins in presence of NADPH by LC-ESI-MS analysis; format: ADME, Microsome; conditions: 2 h
[23] = Drug metabolism in Sprague-Dawley rat liver microsomes assessed as unchanged remaining parent compound at 20 uM measured after 120 mins in presence of NADPH by LC-ESI-MS analysis; format: ADME, Microsome; conditions: read-out: Drug metabolism

T1 sequence (P14416 whole entry): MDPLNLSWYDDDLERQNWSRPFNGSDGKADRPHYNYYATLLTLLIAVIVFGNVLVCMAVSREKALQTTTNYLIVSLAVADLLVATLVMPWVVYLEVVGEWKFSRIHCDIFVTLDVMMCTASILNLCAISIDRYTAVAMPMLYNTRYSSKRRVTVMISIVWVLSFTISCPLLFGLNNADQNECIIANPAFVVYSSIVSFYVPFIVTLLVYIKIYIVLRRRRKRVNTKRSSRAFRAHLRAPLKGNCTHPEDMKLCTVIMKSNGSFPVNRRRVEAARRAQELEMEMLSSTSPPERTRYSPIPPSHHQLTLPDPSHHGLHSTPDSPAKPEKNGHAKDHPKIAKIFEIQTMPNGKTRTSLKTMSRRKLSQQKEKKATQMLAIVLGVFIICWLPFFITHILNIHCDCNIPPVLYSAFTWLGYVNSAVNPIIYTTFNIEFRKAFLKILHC
Chain of D(3) dopamine receptor (P35462 whole entry): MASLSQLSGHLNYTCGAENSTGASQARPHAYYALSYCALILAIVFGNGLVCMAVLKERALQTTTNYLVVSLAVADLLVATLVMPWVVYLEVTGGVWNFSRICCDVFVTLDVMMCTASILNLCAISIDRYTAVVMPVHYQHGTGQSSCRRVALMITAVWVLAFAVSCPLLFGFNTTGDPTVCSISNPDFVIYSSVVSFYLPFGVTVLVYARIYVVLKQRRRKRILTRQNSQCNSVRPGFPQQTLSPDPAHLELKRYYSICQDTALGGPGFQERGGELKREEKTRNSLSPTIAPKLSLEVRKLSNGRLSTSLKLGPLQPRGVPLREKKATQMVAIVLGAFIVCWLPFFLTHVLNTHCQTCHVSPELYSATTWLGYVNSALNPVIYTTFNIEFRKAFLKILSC
Chain of Kappa-type opioid receptor (P41145 whole entry): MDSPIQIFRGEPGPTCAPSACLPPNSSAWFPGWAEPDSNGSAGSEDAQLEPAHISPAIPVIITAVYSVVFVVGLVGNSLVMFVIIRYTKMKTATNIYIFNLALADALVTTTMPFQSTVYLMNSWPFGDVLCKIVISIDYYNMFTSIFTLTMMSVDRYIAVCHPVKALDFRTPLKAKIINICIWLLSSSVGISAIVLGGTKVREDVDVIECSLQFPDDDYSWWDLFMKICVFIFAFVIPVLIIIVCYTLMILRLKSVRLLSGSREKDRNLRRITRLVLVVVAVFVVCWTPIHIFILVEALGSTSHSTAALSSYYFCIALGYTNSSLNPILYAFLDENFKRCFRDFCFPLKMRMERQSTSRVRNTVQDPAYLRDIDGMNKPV
Chain of Beta-2 adrenergic receptor (P07550 whole entry): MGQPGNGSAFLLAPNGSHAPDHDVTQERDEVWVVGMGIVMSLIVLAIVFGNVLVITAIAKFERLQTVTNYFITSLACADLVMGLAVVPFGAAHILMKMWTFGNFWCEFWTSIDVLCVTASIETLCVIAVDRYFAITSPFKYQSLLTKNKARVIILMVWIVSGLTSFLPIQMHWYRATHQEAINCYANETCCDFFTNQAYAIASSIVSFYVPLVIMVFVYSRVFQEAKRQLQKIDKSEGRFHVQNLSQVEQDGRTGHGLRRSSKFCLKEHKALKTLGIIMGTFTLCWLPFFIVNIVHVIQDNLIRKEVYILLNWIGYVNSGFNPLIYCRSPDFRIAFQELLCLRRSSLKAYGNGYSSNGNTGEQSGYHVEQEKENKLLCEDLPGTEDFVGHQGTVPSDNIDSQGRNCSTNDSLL
Chain of 5-hydroxytryptamine receptor 2A (P28223 whole entry): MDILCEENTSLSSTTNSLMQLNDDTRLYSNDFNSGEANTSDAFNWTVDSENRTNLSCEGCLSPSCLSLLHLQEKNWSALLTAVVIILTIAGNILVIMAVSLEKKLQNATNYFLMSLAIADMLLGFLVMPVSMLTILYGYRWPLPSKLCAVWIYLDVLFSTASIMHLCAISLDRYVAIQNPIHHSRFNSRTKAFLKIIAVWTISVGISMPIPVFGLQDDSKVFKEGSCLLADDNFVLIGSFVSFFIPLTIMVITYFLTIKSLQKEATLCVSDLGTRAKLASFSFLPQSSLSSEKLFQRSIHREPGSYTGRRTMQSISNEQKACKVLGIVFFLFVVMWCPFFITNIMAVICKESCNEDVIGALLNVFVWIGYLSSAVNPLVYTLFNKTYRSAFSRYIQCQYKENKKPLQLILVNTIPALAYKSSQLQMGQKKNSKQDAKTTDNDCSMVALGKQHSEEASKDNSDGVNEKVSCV
Chain of Mu-type opioid receptor (P35372 whole entry): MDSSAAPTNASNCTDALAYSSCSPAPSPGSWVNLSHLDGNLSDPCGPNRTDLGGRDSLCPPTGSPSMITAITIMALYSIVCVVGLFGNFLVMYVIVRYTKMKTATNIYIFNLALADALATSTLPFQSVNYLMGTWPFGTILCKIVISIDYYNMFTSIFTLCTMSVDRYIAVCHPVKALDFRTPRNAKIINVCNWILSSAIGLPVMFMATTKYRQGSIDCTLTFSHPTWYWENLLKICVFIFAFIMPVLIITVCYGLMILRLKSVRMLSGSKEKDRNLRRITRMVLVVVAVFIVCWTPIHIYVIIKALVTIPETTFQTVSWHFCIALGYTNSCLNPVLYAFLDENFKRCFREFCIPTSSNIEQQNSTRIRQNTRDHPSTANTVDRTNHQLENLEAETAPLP
Chain of Muscarinic acetylcholine receptor M3 (P20309 whole entry): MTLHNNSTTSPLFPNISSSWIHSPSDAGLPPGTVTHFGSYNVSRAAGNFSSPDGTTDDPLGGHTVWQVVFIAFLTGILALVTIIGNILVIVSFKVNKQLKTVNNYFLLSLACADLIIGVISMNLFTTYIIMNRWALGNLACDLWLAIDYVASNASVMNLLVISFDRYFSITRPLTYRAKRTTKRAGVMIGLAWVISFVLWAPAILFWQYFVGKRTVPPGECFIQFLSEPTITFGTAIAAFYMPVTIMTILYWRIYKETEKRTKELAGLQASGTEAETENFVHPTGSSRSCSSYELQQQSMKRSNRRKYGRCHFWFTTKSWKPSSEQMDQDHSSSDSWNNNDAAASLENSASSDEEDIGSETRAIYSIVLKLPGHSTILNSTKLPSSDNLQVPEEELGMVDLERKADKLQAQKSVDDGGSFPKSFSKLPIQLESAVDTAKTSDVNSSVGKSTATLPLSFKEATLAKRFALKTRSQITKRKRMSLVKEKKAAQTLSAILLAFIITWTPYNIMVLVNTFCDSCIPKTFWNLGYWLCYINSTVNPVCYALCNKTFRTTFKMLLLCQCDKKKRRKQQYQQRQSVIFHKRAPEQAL
Chain of Beta-1 adrenergic receptor (P08588 whole entry): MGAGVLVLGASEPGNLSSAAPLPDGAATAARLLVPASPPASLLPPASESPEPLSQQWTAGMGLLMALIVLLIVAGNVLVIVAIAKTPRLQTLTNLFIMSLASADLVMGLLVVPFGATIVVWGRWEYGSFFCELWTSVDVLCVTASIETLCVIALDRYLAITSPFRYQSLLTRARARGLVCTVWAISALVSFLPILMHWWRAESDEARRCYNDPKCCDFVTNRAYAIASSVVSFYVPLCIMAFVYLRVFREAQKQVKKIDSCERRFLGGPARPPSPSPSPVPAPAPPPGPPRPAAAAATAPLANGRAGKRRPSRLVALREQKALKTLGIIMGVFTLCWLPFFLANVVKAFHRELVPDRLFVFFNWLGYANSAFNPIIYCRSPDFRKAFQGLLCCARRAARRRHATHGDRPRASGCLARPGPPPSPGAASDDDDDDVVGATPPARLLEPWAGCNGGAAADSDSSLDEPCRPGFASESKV
Chain of Delta-type opioid receptor (P41143 whole entry): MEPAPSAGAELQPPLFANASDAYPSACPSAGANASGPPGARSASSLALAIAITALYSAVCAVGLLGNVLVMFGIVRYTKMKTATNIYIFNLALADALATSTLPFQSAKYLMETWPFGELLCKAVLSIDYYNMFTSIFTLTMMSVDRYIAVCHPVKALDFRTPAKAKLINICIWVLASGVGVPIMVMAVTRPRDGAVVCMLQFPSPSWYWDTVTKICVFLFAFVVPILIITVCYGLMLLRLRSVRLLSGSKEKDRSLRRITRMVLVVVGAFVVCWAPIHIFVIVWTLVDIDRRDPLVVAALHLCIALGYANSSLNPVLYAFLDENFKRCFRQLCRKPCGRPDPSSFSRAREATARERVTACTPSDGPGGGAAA
Chain of D(1B) dopamine receptor (P21918 whole entry): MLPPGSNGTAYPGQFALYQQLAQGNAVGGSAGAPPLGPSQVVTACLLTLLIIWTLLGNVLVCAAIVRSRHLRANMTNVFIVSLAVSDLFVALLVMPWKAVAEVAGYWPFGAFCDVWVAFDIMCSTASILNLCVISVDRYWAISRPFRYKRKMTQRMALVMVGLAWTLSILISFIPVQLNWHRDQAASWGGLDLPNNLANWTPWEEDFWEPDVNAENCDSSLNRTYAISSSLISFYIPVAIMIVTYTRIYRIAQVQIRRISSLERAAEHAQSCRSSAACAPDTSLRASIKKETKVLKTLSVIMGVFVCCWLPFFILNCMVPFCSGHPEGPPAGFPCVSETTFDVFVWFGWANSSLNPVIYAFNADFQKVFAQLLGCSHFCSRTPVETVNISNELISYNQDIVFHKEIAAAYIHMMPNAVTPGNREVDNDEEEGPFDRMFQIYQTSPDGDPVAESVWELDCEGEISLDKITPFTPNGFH
Chain of D(1A) dopamine receptor (P21728 whole entry): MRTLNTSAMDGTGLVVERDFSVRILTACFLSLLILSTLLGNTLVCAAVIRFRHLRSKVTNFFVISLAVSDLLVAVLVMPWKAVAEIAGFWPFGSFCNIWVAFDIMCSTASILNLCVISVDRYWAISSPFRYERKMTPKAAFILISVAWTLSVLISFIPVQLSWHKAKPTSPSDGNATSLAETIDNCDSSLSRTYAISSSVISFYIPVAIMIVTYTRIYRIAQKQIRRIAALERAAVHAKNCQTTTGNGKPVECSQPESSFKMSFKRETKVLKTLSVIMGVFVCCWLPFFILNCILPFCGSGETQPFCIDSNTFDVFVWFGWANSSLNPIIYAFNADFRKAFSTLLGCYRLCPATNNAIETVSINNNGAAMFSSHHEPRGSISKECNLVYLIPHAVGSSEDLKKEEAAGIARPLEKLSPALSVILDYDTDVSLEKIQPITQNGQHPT

COc1ccccc1N1CCN(CCCNC(=O)NN(Cc2ccccc2)c2ccc(F)cc2)CC1
Ki (D(2) dopamine receptor [1]): 6.6 nM
EC50 (D(4) dopamine receptor [2]): 340 nM
Ki (D(4) dopamine receptor [3]): 0.55 nM
EC50 (D(4) dopamine receptor [4]): 1.8 nM
Ratio Ki (Homo sapiens [5]): 45
Ratio Ki (Homo sapiens [6]): 7.8
Ratio Ki (Homo sapiens [7]): 12
IC50 (D(4) dopamine receptor [8]): 49 nM
Ki (D(2) dopamine receptor [9]): 4.3 nM
Ki (D(3) dopamine receptor): 25 nM

COc1ccccc1N1CCN(CCCNC(=O)NN(Cc2ccccc2)c2ccccc2)CC1
Ki (D(2) dopamine receptor [1]): 77 nM
Ki [10]: 3900 nM
Ki [11]: 14000 nM
Ki [12]: 1800 nM
Ki [13]: 25000 nM
Ki (D(1A) dopamine receptor): 200 nM
Ki [14]: 400 nM
Ki (Mu-type opioid receptor): 2000 nM
Activity [15]: inactive
Ki [16]: 13000 nM
Ki [17]: 65 nM
Ki [18]: 10000 nM
Ki (D(1B) dopamine receptor): 340 nM
Ki [19]: 17 nM
Ki [20]: 25000 nM
Ki [21]: 1.7 nM
Drug metabolism [22]: Metabolite_Detected
remaining at 2 h, 20 µM [23]: 10%
Ki (D(2) dopamine receptor [9]): 73 nM
Ki (D(3) dopamine receptor): 170 nM
